# Test results from ChEMBL document CHEMBL1165950, “Design and synthesis of new potent anticancer pyrazoles with high FLT3 kinase inhibitory selectivity” (Bioorg Med Chem, 2010).
# Key:
# Assay type in all cases: functional
# MDA-MB-231 = experiment: Cytotoxicity against human MDA-MB-231 cells assessed as cell growth at 10 uM; settings: read-out: Activity
# In short: (§1)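 NCI-60 screen: cells grown in RPMI 1640 with 5% FBS and 2 mM L-glutamine, plated at 5000–40,000 cells/well according to doubling time, and preincubated 24 h at 37 °C, 5% CO2. The single 10 µM dose (DMSO stock) was added, then incubated 48 h. Cells were TCA-fixed and stained with 0.4% SRB, read at 515 nm, and growth % calculated against time-zero and control plates.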
# NCI-H322M = experiment: Cytotoxicity against human NCI-H322M cells assessed as cell growth at 10 uM; settings: read-out: Activity; in short: as §1
# A498 = experiment: Cytotoxicity against human A498 cells assessed as cell growth at 10 uM; settings: read-out: Activity
# In short: (§2)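 Single-dose NCI-60 screen at 10 µM. Cells were grown in RPMI 1640 with 5% FBS and 2 mM L-glutamine, then treated for 48 h at 37 °C. Protein was measured by SRB staining with absorbance at 515 nm. Percentage growth was recorded, and inhibition percentage was calculated as 100 minus growth percentage.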
# [1] = Cytotoxicity against human Hs 578T cells assessed as cell growth at 10 uM; settings: read-out: Activity; in short: as §2
# CCRF-CEM = experiment: Cytotoxicity against human CCRF-CEM cells assessed as cell growth at 10 uM; settings: read-out: Activity; in short: as §2
# COLO 205 = experiment: Cytotoxicity against human COLO205 cells assessed as cell growth at 10 uM; settings: read-out: Activity; in short: as §2
# T47D = experiment: Cytotoxicity against human T47D cells assessed as cell growth at 10 uM; settings: read-out: Activity; in short: as §1
# OVCAR-4 = experiment: Cytotoxicity against human OVCAR4 cells assessed as cell growth at 10 uM; settings: read-out: Activity; in short: as §1
# SF-539 = experiment: Cytotoxicity against human SF539 cells assessed as cell growth at 10 uM; settings: read-out: Activity; in short: as §1
# DU-145 = experiment: Cytotoxicity against human DU145 cells assessed as cell growth at 10 uM; settings: read-out: Activity; in short: as §2
# LOX IMVI = experiment: Cytotoxicity against human LOXIMVI cells assessed as cell growth at 10 uM; settings: read-out: Activity; in short: as §1
# SR = experiment: Cytotoxicity against human SR cells assessed as cell growth at 10 uM; settings: read-out: Activity; in short: as §1
# SF-268 = experiment: Cytotoxicity against human SF268 cells assessed as cell growth at 10 uM; settings: read-out: Activity; in short: as §1
# HOP-92 = experiment: Cytotoxicity against human HOP92 cells assessed as cell growth at 10 uM; settings: read-out: Activity; in short: as §2
# SN12C = experiment: Cytotoxicity against human SN12C cells assessed as cell growth at 10 uM; settings: read-out: Activity; in short: as §1
# MDA-MB-435 = experiment: Cytotoxicity against human MDA-MB-435 cells assessed as cell growth at 10 uM; settings: read-out: Activity; in short: as §1
# KM12 = experiment: Cytotoxicity against human KM12 cells assessed as cell growth at 10 uM; settings: read-out: Activity; in short: as §1
# PC-3 = experiment: Cytotoxicity against human PC3 cells assessed as cell growth at 10 uM; settings: read-out: Activity; in short: as §1
# HCT-116 = experiment: Cytotoxicity against human HCT116 cells assessed as cell growth at 10 uM; settings: read-out: Activity; in short: as §2
# SW-620 = experiment: Cytotoxicity against human SW620 cells assessed as cell growth at 10 uM; settings: read-out: Activity; in short: as §1
# NCI-H23 = experiment: Cytotoxicity against human NCI-H23 cells assessed as cell growth at 10 uM; settings: read-out: Activity; in short: as §1
# UO-31 = experiment: Cytotoxicity against human UO31 cells assessed as cell growth at 10 uM; settings: read-out: Activity; in short: as §1
# NCI-H460 = experiment: Cytotoxicity against human NCI-H460 cells assessed as cell growth at 10 uM; settings: read-out: Activity; in short: as §1
# HCC 2998 = experiment: Cytotoxicity against human HCC2998 cells assessed as cell growth at 10 uM; settings: read-out: Activity; in short: as §2
# A549 = experiment: Cytotoxicity against human A549 cells assessed as cell growth at 10 uM; settings: read-out: Activity; in short: as §2
# NCI-H226 = experiment: Cytotoxicity against human NCI-H226 cells assessed as cell growth at 10 uM; settings: read-out: Activity; in short: as §1
# SF-295 = experiment: Cytotoxicity against human SF295 cells assessed as cell growth at 10 uM; settings: read-out: Activity; in short: as §1
# BT-549 = experiment: Cytotoxicity against human BT549 cells assessed as cell growth at 10 uM; settings: read-out: Activity; in short: as §2
# MCF7 = experiment: Cytotoxicity against human MCF7 cells assessed as cell growth at 10 uM; settings: read-out: Activity; in short: as §1
# OVCAR-8 = experiment: Cytotoxicity against human OVCAR8 cells assessed as cell growth at 10 uM; settings: read-out: Activity; in short: as §1
# RXF 393 = experiment: Cytotoxicity against human RXF393 cells assessed as cell growth at 10 uM; settings: read-out: Activity; in short: as §1
# U-251 = experiment: Cytotoxicity against human U251 cells assessed as cell growth at 10 uM; settings: read-out: Activity; in short: as §1
# MDA-MB-468 = experiment: Cytotoxicity against human MDA-MB-468 cells assessed as cell growth at 10 uM; settings: read-out: Activity; in short: as §1
# OVCAR-5 = experiment: Cytotoxicity against human OVCAR5 cells assessed as cell growth at 10 uM; settings: read-out: Activity; in short: as §1
# HT-29 = experiment: Cytotoxicity against human HT-29 cells assessed as cell growth at 10 uM; settings: read-out: Activity; in short: as §2
# SK-MEL-2 = experiment: Cytotoxicity against human SK-MEL-2 cells assessed as cell growth at 10 uM; settings: read-out: Activity; in short: as §1
# [2] = Growth inhibition of human NCI60 cells at 10 uM after 48 hrs by sulforhodamine B assay relative to control; settings: NCI60, 48 h, read-out: GI
# In short: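 Single-dose NCI screen at 10 µM across the 60-line panel, 48 h exposure at 37 °C after a 24 h preincubation. Adherent cells were fixed with cold TCA and stained with 0.4% SRB, and absorbance was read at 515 nm. Inhibition % was taken as 100 minus growth %, and the mean across all lines was reported.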
# [3] = Cytotoxicity against human […] cells assessed as cell growth at 10 uM; settings: read-out: Activity; in short: as §1
# SNB-19 = experiment: Cytotoxicity against human SNB19 cells assessed as cell growth at 10 uM; settings: read-out: Activity; in short: as §1
# Malme-3M = experiment: Cytotoxicity against human MALME-3M cells assessed as cell growth at 10 uM; settings: read-out: Activity; in short: as §1
# K562 = experiment: Cytotoxicity against human K562 cells assessed as cell growth at 10 uM; settings: read-out: Activity; in short: as §2
# SNB-75 = experiment: Cytotoxicity against human SNB75 cells assessed as cell growth at 10 uM; settings: read-out: Activity; in short: as §1
# ACHN = experiment: Cytotoxicity against human ACHN cells assessed as cell growth at 10 uM; settings: read-out: Activity; in short: as §2
# HCT-15 = experiment: Cytotoxicity against human HCT15 cells assessed as cell growth at 10 uM; settings: read-out: Activity; in short: as §2
# OVCAR-3 = experiment: Cytotoxicity against human OVCAR-3 cells assessed as cell growth at 10 uM; settings: read-out: Activity; in short: as §1
# TK-10 = experiment: Cytotoxicity against human TK10 cells assessed as cell growth at 10 uM; settings: read-out: Activity; in short: as §1
# UACC-257 = experiment: Cytotoxicity against human UACC257 cells assessed as cell growth at 10 uM; settings: read-out: Activity; in short: as §1
# EKVX = experiment: Cytotoxicity against human EKVX cells assessed as cell growth at 10 uM; settings: read-out: Activity; in short: as §2
# SK-MEL-5 = experiment: Cytotoxicity against human SK-MEL-5 cells assessed as cell growth at 10 uM; settings: read-out: Activity; in short: as §1
# SK-MEL-28 = experiment: Cytotoxicity against human SK-MEL-28 cells assessed as cell growth at 10 uM; settings: read-out: Activity; in short: as §1
# NCI/ADR-RES = experiment: Cytotoxicity against human NCI/ADR-RES cells assessed as cell growth at 10 uM; settings: read-out: Activity; in short: as §1
# NCI-H522 = experiment: Cytotoxicity against human NCI-H522 cells assessed as cell growth at 10 uM; settings: read-out: Activity; in short: as §1
# 786-0 = experiment: Cytotoxicity against human 786-0 cells assessed as cell growth at 10 uM; settings: read-out: Activity; in short: as §2
# MOLT-4 = experiment: Cytotoxicity against human MOLT4 cells assessed as cell growth at 10 uM; settings: read-out: Activity; in short: as §1
# UACC-62 = experiment: Cytotoxicity against human UACC62 cells assessed as cell growth at 10 uM; settings: read-out: Activity; in short: as §1
# IGROV-1 = experiment: Cytotoxicity against human IGROV1 cells assessed as cell growth at 10 uM; settings: read-out: Activity; in short: as §2
# SK-OV-3 = experiment: Cytotoxicity against human SKOV3 cells assessed as cell growth at 10 uM; settings: read-out: Activity; in short: as §1
# HOP-62 = experiment: Cytotoxicity against human HOP62 cells assessed as cell growth at 10 uM; settings: read-out: Activity; in short: as §2
# CAKI-1 = experiment: Cytotoxicity against human Caki1 cells assessed as cell growth at 10 uM; settings: read-out: Activity; in short: as §2
# HL-60(TB) = experiment: Cytotoxicity against human HL-60(TB) cells assessed as cell growth at 10 uM; settings: read-out: Activity
# In short: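 NCI 60-cell panel screen at a single concentration of 10 µM. Cells are grown in RPMI 1640 with 5% FBS and 2 mM L-glutamine and read by SRB protein staining at 515 nm. Percent growth is measured relative to time-zero and untreated controls; inhibition % is 100 minus growth %.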
# M14 = experiment: Cytotoxicity against human M14 cells assessed as cell growth at 10 uM; settings: read-out: Activity; in short: as §1
smiles,measurement,setting,value
COc1cc(C)cc(-c2nn(CC#N)cc2-c2ccnc(-c3cccc(NC(C)=O)c3)c2)c1,growth at 10 µM,MDA-MB-231,86.5%
same,growth at 10 µM,NCI-H322M,96.9%
same,growth at 10 µM,A498,74.2%
same,growth at 10 µM,[1],99%
same,growth at 10 µM,CCRF-CEM,83.9%
same,growth at 10 µM,COLO 205,93.5%
same,growth at 10 µM,T47D,79.3%
same,growth at 10 µM,OVCAR-4,99.7%
same,growth at 10 µM,SF-539,84.5%
same,growth at 10 µM,DU-145,105%
same,growth at 10 µM,LOX IMVI,97.5%
same,growth at 10 µM,SR,80.9%
same,growth at 10 µM,SF-268,97.3%
same,growth at 10 µM,HOP-92,79.6%
same,growth at 10 µM,SN12C,83%
same,growth at 10 µM,MDA-MB-435,99.6%
same,growth at 10 µM,KM12,109%
same,growth at 10 µM,PC-3,85.8%
same,growth at 10 µM,HCT-116,96.4%
same,growth at 10 µM,SW-620,104%
same,growth at 10 µM,NCI-H23,95.3%
same,growth at 10 µM,UO-31,63.6%
same,growth at 10 µM,NCI-H460,107%
same,growth at 10 µM,HCC 2998,101%
same,growth at 10 µM,A549,86.7%
same,growth at 10 µM,NCI-H226,93.1%
same,growth at 10 µM,SF-295,102%
same,growth at 10 µM,BT-549,79.1%
same,growth at 10 µM,MCF7,85%
same,growth at 10 µM,OVCAR-8,88%
same,growth at 10 µM,RXF 393,81.5%
same,growth at 10 µM,U-251,94.3%
same,growth at 10 µM,MDA-MB-468,82.8%
same,growth at 10 µM,OVCAR-5,91.6%
same,growth at 10 µM,HT-29,99.4%
same,growth at 10 µM,SK-MEL-2,92.1%
same,inhibition of growth at 10 µM,[2],1.18%
same,growth at 10 µM,[3],73.9%
same,growth at 10 µM,SNB-19,89.6%
same,growth at 10 µM,Malme-3M,108%
same,growth at 10 µM,K562,86.4%
same,growth at 10 µM,SNB-75,72.4%
same,growth at 10 µM,ACHN,88%
same,growth at 10 µM,HCT-15,94.5%
same,growth at 10 µM,OVCAR-3,109%
same,growth at 10 µM,TK-10,87.1%
same,growth at 10 µM,UACC-257,89.7%
same,growth at 10 µM,EKVX,101%
same,growth at 10 µM,SK-MEL-5,36.9%
same,growth at 10 µM,SK-MEL-28,104%
same,growth at 10 µM,NCI/ADR-RES,87.3%
same,growth at 10 µM,NCI-H522,82.5%
same,growth at 10 µM,786-0,84%
same,growth at 10 µM,MOLT-4,82.8%
same,growth at 10 µM,UACC-62,81.7%
same,growth at 10 µM,IGROV-1,98.4%
same,growth at 10 µM,SK-OV-3,93.3%
same,growth at 10 µM,HOP-62,98.5%
same,growth at 10 µM,CAKI-1,77.3%
same,growth at 10 µM,HL-60(TB),74.9%
same,growth at 10 µM,M14,96.3%
